Data on four compounds can be found in ChEMBL document CHEMBL1921714, “Discovery of aminobenzyloxyarylamides as κ opioid receptor selective antagonists: application to preclinical development of a κ opioid receptor antagonist receptor occupancy tracer” (J Med Chem, 2011).

Data set [1] relates to CHO. Briefly: Selectivity ratio of Ki for human opioid mu receptor expressed in CHO cells to Ki for human opioid kappa receptor expressed in CHO cells. Format: cell-based.
Data set [2] concerns HEK293. As to the kind of experiment: Selectivity ratio of Kb for human opioid delta receptor expressed in HEK293 cells to Kb for human opioid kappa receptor expressed in CHO cells. Format: cell-based. In a few lines:
(§1)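 Kb ratios from antagonist [35S]GTP-γ-S SPA on CHO (κ, μ) or HEK293 (δ) membranes. Agonists at about 80% maximal: U69,593 300 nM (κ), DAMGO 1 μM (μ), DPDPE 30 nM (δ). 11-point curves, top 1 or 10 μM. Nonspecific binding: NorBNI, naltrexone or naltriben, each 10 μM. Kb = IC50/(1+D/EC50); geometric means with SEM.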

Data set [3] addresses T1, Kappa-type opioid receptor (Homo sapiens, UniProt P41145). As to the kind of experiment: Antagonist activity at human opioid kappa receptor expressed in CHO cells assessed as inhibition of U69593-induced [35S]GTP-gamma-S binding after 4 hrs by scintillation counting. Format: functional, cell-based. (Binding of GTPγS marks nucleotide exchange on a G protein.)
The test system of data set [4] is Striatum. Briefly: Drug uptake in rat striatum at 30 ug/kg, iv measured after 40 mins by LC/MS-MS analysis. The class given is ADME, organism-based. The conditions noted are these: in vivo, 0.03 mg/kg. In a few lines: (§2)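 Groups of four rats received a single iv tracer dose and were killed 20 or 40 min later. Striatum was weighed, homogenized in 4 volumes acetonitrile/0.1% formic acid and centrifuged. The supernatant was diluted and analysed by LC/MS/MS against standards spiked into naive rat brain. %SUV = tissue amount/injected dose × 100.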

Data set [5] concerns the target T2, Mu-type opioid receptor (Homo sapiens, UniProt P35372). Briefly: Antagonist activity at human opioid mu receptor expressed in CHO cells assessed as inhibition of DAMGO-induced [35S]GTP-gamma-S binding after 4 hrs by scintillation counting. Format: functional, cell-based.
Data set [6] deals with T2, Mu-type opioid receptor. As to the kind of experiment: Agonist activity at human opioid mu receptor expressed in CHO cells assessed as stimulation of [35S]-GTPgammaS binding at 10 uM. The class given is functional, cell-based. In a few lines: (§3)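 Agonist mode: membranes from CHO (κ, μ) or HEK293 (δ) cells expressing cloned human receptors, no agonist added, tested at up to 10 μM. [35S]GTP-γ-S (0.5 nM final) binding in HEPES pH 7.4, MgCl2, NaCl, EDTA, DTT, 200 μM GDP. Read by WGA SPA beads after 2 h (δ) or 4 h (κ, μ) at room temperature, then 4 °C overnight.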

The target of data set [7] is T2, Mu-type opioid receptor. As to the kind of experiment: Displacement of [3H]diprenorphine from human opioid mu receptor expressed in CHO cells after 120 mins by scintillation counting. The class given is cell-based. An outline of the steps:
(§4)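 11-point curves, 0.01 nM–1 μM final. 120 min at 22 °C, then filtration and scintillation counting. Nonspecific binding set by 10 μM naltrexone. Four-parameter IC50; Ki by Cheng–Prusoff.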
On the technique in general: Loss of bound radioactivity is the signal in a displacement assay; it reports binding, not function.

Data set [8] has as its target T3, Delta-type opioid receptor (Homo sapiens, UniProt P41143). As to the kind of experiment: Antagonist activity at human opioid delta receptor expressed in HEK293 cells assessed as inhibition of DPDPE-induced [35S]GTP-gamma-S binding after 4 hrs by scintillation counting. Format: functional, cell-based.
For data set [9], the target named is T1, Kappa-type opioid receptor. Briefly: Displacement of [3H]diprenorphine from human opioid kappa receptor expressed in CHO cells after 120 mins by scintillation counting. Format: cell-based. An outline of the steps: as §4
Data set [10] concerns the target T3, Delta-type opioid receptor. Briefly: Displacement of [3H]diprenorphine from human opioid delta receptor expressed in HEK293 cells after 120 mins by scintillation counting. The class given is cell-based. In a few lines:
as §4

Data set [11] relates to HEK293. As to the kind of experiment: Selectivity ratio of Ki for human opioid delta receptor expressed in HEK293 cells to Ki for human opioid kappa receptor expressed in CHO cells. The class given is cell-based.
Data set [12] concerns the target T3, Delta-type opioid receptor. As to the kind of experiment: Agonist activity at human opioid delta receptor expressed in HEK293 cells assessed as stimulation of [35S]-GTPgammaS binding at 10 uM. The class given is functional, cell-based. An outline of the steps: as §3
The subject of data set [13] is Nucleic Acid. Briefly: Ratio of drug uptake in striatum to cerebellum in rat at 30 ug/kg, iv measured after 40 mins by LC/MS/MS analysis. Format: ADME, organism-based. The conditions noted are these: in vivo, 0.03 mg/kg. In a few lines: (§5)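 Groups of four rats were given iv tracer and killed 20 or 40 min after dosing. Striatum (total binding) and cerebellum (nonspecific, null region) were extracted in acetonitrile/0.1% formic acid and quantified by LC/MS/MS. Binding potential was calculated as (striatum/cerebellum concentration) − 1.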

In data set [14] the target is T1, Kappa-type opioid receptor. Briefly: Agonist activity at human opioid kappa receptor expressed in CHO cells assessed as stimulation of [35S]-GTPgammaS binding at 10 uM. The class given is functional, cell-based. In a few lines:
as §3

Data set [15] deals with CHO. Briefly: Selectivity ratio of Kb for human opioid mu receptor expressed in CHO cells to Kb for human opioid kappa receptor expressed in CHO cells. Format: cell-based. An outline of the steps:
as §1

The subject of data set [16] is Striatum. Briefly: Drug uptake in rat striatum at 1.5 ug/kg, iv measured after 40 mins by LC/MS-MS analysis. The conditions noted are these: in vivo, 0.0015 mg/kg. Format: ADME, organism-based. An outline of the steps: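 Groups of four rats received a single iv tracer dose and were killed 20 or 40 min later. Striatum was weighed, sonicated in 4 volumes of acetonitrile with 0.1% formic acid, and centrifuged. The supernatant was diluted with water and analysed by C18 LC/MS/MS (precursor-to-product ion transition) against standards spiked into naive rat brain. %SUV = (tissue amount / injected dose) × 100.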

Data set [17] has as its system Nucleic Acid. As to the kind of experiment: Ratio of drug uptake in striatum to cerebellum in rat at 1.5 ug/kg, iv measured after 40 mins by LC/MS/MS analysis. Format: ADME, organism-based. The conditions noted are these: in vivo, 0.0015 mg/kg. In a few lines: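 Rats (groups of four) given a single iv tracer dose, killed 20 or 40 min later. Striatum and cerebellum weighed, homogenised by ultrasonic probe in four volumes acetonitrile with 0.1% formic acid, centrifuged, supernatant diluted with water. Read-out is LC/MS/MS on C18 column monitoring precursor-to-product transitions, quantified against standards spiked into untreated rat brain. Binding potential = (striatum/cerebellum) − 1.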

Data set [18] has as its system Nucleic Acid. Briefly: Ratio of drug uptake in striatum to cerebellum in rat at 3 ug/kg, iv measured after 40 mins by LC/MS/MS analysis. The conditions noted are these: in vivo, 0.003 mg/kg. Format: ADME, organism-based. An outline of the steps: as §5
Data set [19] concerns Cerebellum. Briefly: Drug uptake in rat cerebellum at 3 ug/kg, iv pretreated 1 hr with 3-Fluoro-4-[4-[[ (2S)-2-(3-fluorophenyl)pyrrolidin-1-yl]methyl]- phenoxy]benzamide measured after 40 mins by LC/MS-MS analysis. Format: ADME, organism-based. The conditions noted are these: in vivo, 0.003 mg/kg. In a few lines: (§6)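 Rats were pretreated 1 h with the κ antagonist at a range of doses, then given tracer at 3 ug/kg iv. Brains were taken 40 min after tracer. Striatum and cerebellum were extracted in acetonitrile/0.1% formic acid and tracer levels quantified by LC/MS/MS.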

The test system of data set [20] is Striatum. Briefly: Drug uptake in rat striatum at 3 ug/kg, iv pretreated 1 hr with 3-Fluoro-4-[4-[[ (2S)-2-(3-fluorophenyl)pyrrolidin-1-yl]methyl]- phenoxy]benzamide measured after 40 mins by LC/MS-MS analysis. The conditions noted are these: in vivo, 0.003 mg/kg. Format: ADME, organism-based. An outline of the steps: as §6
For data set [21], the system named is Striatum. Briefly: Drug uptake in rat striatum at 3 ug/kg, iv measured after 40 mins by LC/MS-MS analysis. Format: ADME, organism-based. The conditions noted are these: in vivo, 0.003 mg/kg. In a few lines: as §2
Data set [22] relates to Rattus norvegicus. Briefly: Reversal of […] in po dosed rat. The class given is functional.
Data set [23] deals with Rattus norvegicus. As to the kind of experiment: In vivo receptor occupancy of opioid kappa in iv dosed rat striatum after 40 mins by 3-Chloro-4-[4-[ [ (2S)-2-(3-pyridyl)pyrrolidin-1-yl]methyl]phenoxy]- benzamide displacement assay. Format: functional.
In data set [24] the test system is Rattus norvegicus. Briefly: Antinociceptive activity in po dosed rat assessed as reversal of agonist […]-induced pain by formalin test. The class given is functional.

Molecules are shown by their SMILES. Activity calls are given as the source filed them. The calls are words filed in the database; no cut-off is given here.

T2 sequence (P35372 whole entry): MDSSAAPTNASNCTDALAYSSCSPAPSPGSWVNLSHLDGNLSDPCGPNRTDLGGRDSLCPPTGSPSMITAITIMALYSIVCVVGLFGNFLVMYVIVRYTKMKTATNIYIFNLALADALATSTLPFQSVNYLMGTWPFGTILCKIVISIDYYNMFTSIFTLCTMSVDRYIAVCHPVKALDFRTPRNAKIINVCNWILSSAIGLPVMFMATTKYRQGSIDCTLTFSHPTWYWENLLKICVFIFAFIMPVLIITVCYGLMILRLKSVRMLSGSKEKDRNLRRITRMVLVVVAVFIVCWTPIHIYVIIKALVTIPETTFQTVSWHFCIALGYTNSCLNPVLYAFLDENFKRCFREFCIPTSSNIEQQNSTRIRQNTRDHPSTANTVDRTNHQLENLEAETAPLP
T3 sequence (P41143 whole entry): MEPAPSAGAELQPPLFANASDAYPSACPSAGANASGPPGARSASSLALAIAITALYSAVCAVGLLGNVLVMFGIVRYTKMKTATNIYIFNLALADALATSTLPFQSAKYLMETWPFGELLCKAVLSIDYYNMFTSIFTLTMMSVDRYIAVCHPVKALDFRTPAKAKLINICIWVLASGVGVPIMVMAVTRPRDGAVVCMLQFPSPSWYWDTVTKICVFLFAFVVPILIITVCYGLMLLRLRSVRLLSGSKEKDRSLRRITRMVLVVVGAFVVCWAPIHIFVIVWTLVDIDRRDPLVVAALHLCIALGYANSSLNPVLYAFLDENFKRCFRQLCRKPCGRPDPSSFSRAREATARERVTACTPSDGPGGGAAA
T1 sequence (P41145 whole entry): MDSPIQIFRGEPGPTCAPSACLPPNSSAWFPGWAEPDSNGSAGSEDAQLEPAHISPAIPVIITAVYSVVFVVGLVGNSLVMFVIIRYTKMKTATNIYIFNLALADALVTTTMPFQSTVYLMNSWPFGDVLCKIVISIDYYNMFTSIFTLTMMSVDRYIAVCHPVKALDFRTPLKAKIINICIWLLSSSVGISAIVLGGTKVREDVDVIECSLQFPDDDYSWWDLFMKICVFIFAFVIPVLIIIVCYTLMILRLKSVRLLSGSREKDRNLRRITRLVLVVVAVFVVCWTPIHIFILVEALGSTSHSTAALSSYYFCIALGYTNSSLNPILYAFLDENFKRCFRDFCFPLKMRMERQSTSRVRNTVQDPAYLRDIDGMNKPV

For orientation: Kb means the equilibrium dissociation constant of an antagonist, usually derived from a functional assay. What is called Ki is the equilibrium dissociation constant of an inhibitor or competing ligand from its target. A lower Ki goes with tighter binding. Turning to `NC(=O)c1ccc(Oc2ccc(CN3CCCC3c3cccnc3)cc2)nc1` (racemic), the Ratio Ki in data set [1] was 27; in [11], > 330. For the same compound, the Ratio turned out to be 69 in [2], 2.2 in data set [13] and 19 in [15]. The Kb in [3] is 5.89 nM; in data set [5], 110 nM; in data set [8], 407 nM. In data set [4], this compound had an SUV of 13%. Besides, the result in [6], in [12] and in data set [14] was inactive. Further, the Ki is 39.6 nM in data set [7], 1.49 nM in [9] and > 500 nM in data set [10].
On to `COC(=O)N1CCN(C(=O)Cc2ccc(Cl)c(Cl)c2)[C@H](CN2CCCC2)C1`, for which the Ratio Ki worked out at 69 in data set [1] and 841 in data set [11]. For the same compound, the SUV in data set [16] is given as 50%. In addition, in [17], the Ratio is recorded as 1.5. Also, the result in data set [6], in [12] and in data set [14] was inactive. The Ki was 34.7 nM in data set [7], 0.502 nM in data set [9] and 422 nM in data set [10].
`NC(=O)c1ccc(Oc2ccc(CN3CCC[C@H]3c3cccnc3)cc2)c(Cl)c1`: the Ratio Ki in data set [1] was found to be 36; in data set [11], 212. Also, the Ratio in [18] was found to be 1.2; in [2], 132; in data set [15], 11. For the same compound, the figures for the Kb in data set [3], in data set [5] and in [8] were 0.632 nM, 6.8 nM and 83.3 nM, respectively. Besides, the figures for the Drug uptake result in data set [19] and in [20] were “Not Active” and “Active”, respectively. The compound also displayed an SUV in data set [21] of 67%. The result in data set [6], in data set [12] and in [14] was inactive. Also, the Ki in data set [7] was found to be 25.8 nM; in data set [9] it was 0.722 nM; in data set [10], 153 nM.
Usually ED50 stands for the dose at which the effect has come halfway, by size or by number of responders. For the compound `NC(=O)c1ccc(Oc2ccc(CN3CCC[C@H]3c3cccc(F)c3)cc2)c(F)c1`, the Ratio Ki worked out at 63 in [1] and 373 in [11]. The Ratio was 0.2 in [18], 187 in data set [2] and 14 in [15]. Besides, the results for the median effective dose (ED50) in data set [22], in data set [23] and in [24] were 30 mg/kg, 0.06 mg/kg and 0.24 mg/kg, respectively. The Kb in [3] was 1.57 nM; in data set [5] it was 21.3 nM; in [8] it was 293 nM. Also, the result in [6], in data set [12] and in data set [14] was inactive. Further, the results for the Ki in data set [7], in data set [9] and in data set [10] were 35.8 nM, 0.565 nM and 211 nM, respectively.
